{"source": "paper PMC7004556", "about": "(Cancer Science, 2020)", "key": {"[1]": {"system": "patients with advanced solid tumors", "experiment": "Phase I dose escalation: safety and tolerability", "assay_type": "in vivo, human", "method_in_brief": "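Patients received a single 1 mg oral dose on cycle 0 day 1, then a washout on days 2-7. Oral once-daily dosing followed in 28-day cycles from day 8-10. Doses were escalated by mTPI design (target DLT rate 25% ± 5%). DLTs were assessed over cycles 0-1 against predefined haematological, non-haematological, calcification and hyperphosphataemia criteria. AEs were coded by MedDRA v20.1 and graded by CTCAE v4.03.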"}, "advanced solid tumors": {"system": "advanced solid tumors", "experiment": "Antitumor activity by RECIST v1.1 in phase I", "assay_type": "in vivo, human", "method_in_brief": "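Tumours assessed by CT and/or MRI per RECIST v1.1 at screening, every 8 weeks from cycle 1 day 1, and at discontinuation. Oral once-daily dosing ran in 28-day cycles. Best overall response was scored in patients with ≥1 RECIST target lesion. The efficacy set covered treated patients with a baseline and ≥1 post-baseline assessment.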"}, "FGFR": {"system": "FGFR", "details": "SNU‐16 cells, dose‐dependent; cited from earlier work"}, "FGFR pathway": {"system": "FGFR pathway", "experiment": "Pharmacodynamic markers of FGFR pathway inhibition", "assay_type": "in vivo, human", "details": "QD", "method_in_brief": "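Blood was drawn before dosing in cycles 0, 1 and later odd cycles, and after the cycle 0 dose on days 1-4. FGF23 was measured by solid-phase sandwich ELISA (mouse anti-human FGF23 capture, peroxidase-conjugated mouse anti-human FGF23 detection, colorimetric). 1,25-(OH)2-vitamin D was measured by double-antibody RIA (sheep antibody 16-18 h, 125I tracer, cellulose-conjugated donkey anti-sheep IgG, γ-counting). Serum phosphate was also tracked.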"}, "[2]": {"system": "tumors harboring FGFR abnormalities", "details": "mice with tumors metastasized to the lung; cited from earlier work"}}}
{"smiles": "CNC(=O)n1ccc2cc(Oc3ccnc(NC(=O)c4ccc(C5CCN(CCO)CC5)cc4)c3)c(OCCOC)cc21", "note": "[E7090]", "values": [{"measurement": "Blood ALP increased, treatment‐related TEAE", "setting": "[1]; 100 mg (n = 3), any grade", "result": "1 (33.3) n (%)"}, {"measurement": "Blood creatinine increased, treatment‐related TEAE", "setting": "[1]; 100 mg (n = 3), any grade", "result": "1 (33.3) n (%)"}, {"measurement": "Hyperphosphatemia, treatment‐related TEAE", "setting": "[1]; 100 mg (n = 3), any grade", "result": "3 (100.0) n (%)"}, {"measurement": "Lipase increased, treatment‐related TEAE", "setting": "[1]; 100 mg (n = 3), any grade", "result": "1 (33.3) n (%)"}, {"measurement": "Nausea, treatment‐related TEAE", "setting": "[1]; 100 mg (n = 3), any grade", "result": "1 (33.3) n (%)"}, {"measurement": "Retinal detachment, treatment‐related TEAE", "setting": "[1]; 100 mg (n = 3), any grade", "result": "2 (66.7) n (%)"}, {"measurement": "ALT increased, treatment‐related TEAE", "setting": "[1]; 140 mg (n = 3), any grade", "result": "3 (100.0) n (%)"}, {"measurement": "AST increased, treatment‐related TEAE", "setting": "[1]; 140 mg (n = 3), any grade", "result": "2 (66.7) n (%)"}, {"measurement": "Anemia, treatment‐related TEAE", "setting": "[1]; 140 mg (n = 3), any grade", "result": "1 (33.3) n (%)"}, {"measurement": "Blood ALP increased, treatment‐related TEAE", "setting": "[1]; 140 mg (n = 3), any grade", "result": "2 (66.7) n (%)"}, {"measurement": "Blood creatinine increased, treatment‐related TEAE", "setting": "[1]; 140 mg (n = 3), any grade", "result": "3 (100.0) n (%)"}, {"measurement": "Diarrhea, treatment‐related TEAE", "setting": "[1]; 140 mg (n = 3), any grade", "result": "1 (33.3) n (%)"}, {"measurement": "Dysgeusia, treatment‐related TEAE", "setting": "[1]; 140 mg (n = 3), any grade", "result": "2 (66.7) n (%)"}, {"measurement": "Hyperphosphatemia, treatment‐related TEAE", "setting": "[1]; 140 mg (n = 3), any grade", "result": "3 (100.0) n (%)"}, {"measurement": "Lipase increased, treatment‐related TEAE", "setting": "[1]; 140 mg (n = 3), any grade", "result": "1 (33.3) n (%)"}, {"measurement": "Nausea, treatment‐related TEAE", "setting": "[1]; 140 mg (n = 3), any grade", "result": "1 (33.3) n (%)"}, {"measurement": "PPE syndrome, treatment‐related TEAE", "setting": "[1]; 140 mg (n = 3), any grade", "result": "1 (33.3) n (%)"}, {"measurement": "Retinal detachment, treatment‐related TEAE", "setting": "[1]; 140 mg (n = 3), any grade", "result": "1 (33.3) n (%)"}, {"measurement": "Vomiting, treatment‐related TEAE", "setting": "[1]; 140 mg (n = 3), any grade", "result": "1 (33.3) n (%)"}, {"measurement": "ALT increased, treatment‐related TEAE", "setting": "[1]; 180 mg (n = 3), any grade", "result": "2 (66.7) n (%)"}, {"measurement": "AST increased, treatment‐related TEAE", "setting": "[1]; 180 mg (n = 3), any grade", "result": "2 (66.7) n (%)"}, {"measurement": "Blood creatinine increased, treatment‐related TEAE", "setting": "[1]; 180 mg (n = 3), any grade", "result": "1 (33.3) n (%)"}, {"measurement": "Diarrhea, treatment‐related TEAE", "setting": "[1]; 180 mg (n = 3), any grade", "result": "3 (100.0) n (%)"}, {"measurement": "Dysgeusia, treatment‐related TEAE", "setting": "[1]; 180 mg (n = 3), any grade", "result": "1 (33.3) n (%)"}, {"measurement": "Hyperphosphatemia, treatment‐related TEAE", "setting": "[1]; 180 mg (n = 3), any grade", "result": "3 (100.0) n (%)"}, {"measurement": "Lipase increased, treatment‐related TEAE", "setting": "[1]; 180 mg (n = 3), any grade", "result": "1 (33.3) n (%)"}, {"measurement": "Nausea, treatment‐related TEAE", "setting": "[1]; 180 mg (n = 3), any grade", "result": "1 (33.3) n (%)"}, {"measurement": "PPE syndrome, treatment‐related TEAE", "setting": "[1]; 180 mg (n = 3), any grade", "result": "2 (66.7) n (%)"}, {"measurement": "Vomiting, treatment‐related TEAE", "setting": "[1]; 180 mg (n = 3), any grade", "result": "1 (33.3) n (%)"}, {"measurement": "ALT increased, treatment‐related TEAE", "setting": "[1]; 180 mg (n = 3), ≥Grade 3", "result": "2 (66.7) n (%)"}, {"measurement": "AST increased, treatment‐related TEAE", "setting": "[1]; 180 mg (n = 3), ≥Grade 3", "result": "1 (33.3) n (%)"}, {"measurement": "Vomiting, treatment‐related TEAE", "setting": "[1]; 180 mg (n = 3), ≥Grade 3", "result": "1 (33.3) n (%)"}, {"measurement": "Blood creatinine increased, treatment‐related TEAE", "setting": "[1]; 1‐30 mg (n = 12), any grade", "result": "2 (16.7) n (%)"}, {"measurement": "Lipase increased, treatment‐related TEAE", "setting": "[1]; 1‐30 mg (n = 12), any grade", "result": "1 (8.3) n (%)"}, {"measurement": "Nausea, treatment‐related TEAE", "setting": "[1]; 1‐30 mg (n = 12), any grade", "result": "1 (8.3) n (%)"}, {"measurement": "Recommended dose for Part 2 (expansion part)", "setting": "[1]; QD", "result": 140, "unit": "mg"}, {"measurement": "ALT increased, treatment‐related TEAE", "setting": "[1]; Total (N = 24), any grade", "result": "6 (25.0) n (%)"}, {"measurement": "AST increased, treatment‐related TEAE", "setting": "[1]; Total (N = 24), any grade", "result": "4 (16.7) n (%)"}, {"measurement": "Anemia, treatment‐related TEAE", "setting": "[1]; Total (N = 24), any grade", "result": "3 (12.5) n (%)"}, {"measurement": "Blood ALP increased, treatment‐related TEAE", "setting": "[1]; Total (N = 24), any grade", "result": "3 (12.5) n (%)"}, {"measurement": "Blood creatinine increased, treatment‐related TEAE", "setting": "[1]; Total (N = 24), any grade", "result": "9 (37.5) n (%)"}, {"measurement": "Diarrhea, treatment‐related TEAE", "setting": "[1]; Total (N = 24), any grade", "result": "6 (25.0) n (%)"}, {"measurement": "Dysgeusia, treatment‐related TEAE", "setting": "[1]; Total (N = 24), any grade", "result": "3 (12.5) n (%)"}, {"measurement": "Hyperphosphatemia, treatment‐related TEAE", "setting": "[1]; Total (N = 24), any grade", "result": "9 (37.5) n (%)"}, {"measurement": "Lipase increased, treatment‐related TEAE", "setting": "[1]; Total (N = 24), any grade", "result": "5 (20.8) n (%)"}, {"measurement": "Nausea, treatment‐related TEAE", "setting": "[1]; Total (N = 24), any grade", "result": "5 (20.8) n (%)"}, {"measurement": "PPE syndrome, treatment‐related TEAE", "setting": "[1]; Total (N = 24), any grade", "result": "4 (16.7) n (%)"}, {"measurement": "Retinal detachment, treatment‐related TEAE", "setting": "[1]; Total (N = 24), any grade", "result": "3 (12.5) n (%)"}, {"measurement": "Vomiting, treatment‐related TEAE", "setting": "[1]; Total (N = 24), any grade", "result": "3 (12.5) n (%)"}, {"measurement": "ALT increased, treatment‐related TEAE", "setting": "[1]; Total (N = 24), ≥Grade 3", "result": "2 (8.3) n (%)"}, {"measurement": "AST increased, treatment‐related TEAE", "setting": "[1]; Total (N = 24), ≥Grade 3", "result": "1 (4.2) n (%)"}, {"measurement": "Vomiting, treatment‐related TEAE", "setting": "[1]; Total (N = 24), ≥Grade 3", "result": "1 (4.2) n (%)"}, {"measurement": "Maximum tolerated dose (MTD)", "setting": "[1]; daily oral dose of 1‐180 mg", "result": "not reached"}, {"measurement": "Drug‐related deaths", "setting": "[1]; in vivo", "result": "No drug‐related deaths were reported"}, {"measurement": "Number of AE of hyperphosphatemia", "setting": "[1]; in vivo", "result": "nine"}, {"measurement": "Number of AE of retinal detachment", "setting": "[1]; in vivo", "result": "three"}, {"measurement": "SAE considered related to the study drug", "setting": "[1]; in vivo", "result": "None"}, {"measurement": "TEAE leading to discontinuation of the study drug", "setting": "[1]; in vivo", "result": "no TEAE led to discontinuation"}, {"measurement": "TEAE leading to dose reduction: PPE syndrome", "setting": "[1]; in vivo", "result": 2, "unit": "n"}, {"measurement": "TEAE leading to dose reduction: increased ALT", "setting": "[1]; in vivo", "result": 2, "unit": "n"}, {"measurement": "TEAE leading to dose reduction: increased AST", "setting": "[1]; in vivo", "result": 1, "unit": "n"}, {"measurement": "TEAE‐related dose interruption: anorexia", "setting": "[1]; in vivo", "result": 2, "unit": "n"}, {"measurement": "TEAE‐related dose interruption: decreased neutrophil count", "setting": "[1]; in vivo", "result": 1, "unit": "n"}, {"measurement": "TEAE‐related dose interruption: nasopharyngitis", "setting": "[1]; in vivo", "result": 1, "unit": "n"}, {"measurement": "TEAE‐related dose interruption: nausea", "setting": "[1]; in vivo", "result": 3, "unit": "n"}, {"measurement": "TEAE‐related dose interruption: vomiting", "setting": "[1]; in vivo", "result": 2, "unit": "n"}, {"measurement": "Number of patients with SAE", "setting": "[1]; of 24 patients treated", "result": "three"}, {"measurement": "Antitumor activity in cholangiocarcinoma with FGFR2 fusion", "setting": "advanced solid tumors; 30‐mg cohort", "result": "did not show potent antitumor activity"}, {"measurement": "Reduction in diameter of the target lesion", "setting": "advanced solid tumors; 180‐mg cohort, gastric cancer with FGFR2 amplification, cycle 3 day 1, from 38 to 11 mm", "result": 71, "unit": "%"}, {"measurement": "Phosphorylation of downstream molecules including FRS2α, ERK1/2, and AKT", "setting": "FGFR", "result": "inhibited phosphorylation"}, {"measurement": "Doses with sufficient FGFR pathway inhibition", "setting": "FGFR pathway", "result": "≥ 100", "unit": "mg"}, {"measurement": "Survival effect", "setting": "[2]", "result": "significantly prolonged survival effect"}]}
